Bioassay records from PubChem BioAssay.
An excerpt weighted towards active compounds, which were near 3.3% of everything screened.
ATG4B inhibitor: ATG4B protease inhibitors, primary screen, biochemical, fluorescence, uHTS; ATG4B cleavage of LC3-PLA2, NBD-HPC fluorescence, 1 h; inhibition, % at 8.33 µM; hit rate 0.51% among 340,000; in the data active = inhibition above about 40%
Target sequence (Q9Y4P1 whole entry, looked up): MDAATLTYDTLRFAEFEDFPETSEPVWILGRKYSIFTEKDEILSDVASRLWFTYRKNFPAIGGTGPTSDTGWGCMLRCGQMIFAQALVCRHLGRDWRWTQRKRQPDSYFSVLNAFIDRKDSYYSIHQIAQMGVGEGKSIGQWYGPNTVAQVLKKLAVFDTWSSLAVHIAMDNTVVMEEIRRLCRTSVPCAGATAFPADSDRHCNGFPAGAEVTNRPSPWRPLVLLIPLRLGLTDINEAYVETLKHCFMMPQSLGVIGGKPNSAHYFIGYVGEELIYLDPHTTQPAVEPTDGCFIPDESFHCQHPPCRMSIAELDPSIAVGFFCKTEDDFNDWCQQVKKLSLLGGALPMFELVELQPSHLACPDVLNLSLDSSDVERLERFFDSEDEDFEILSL
Myeloid diff MLP: induction of myeloid progenitor differentiation, primary screen, cell-based, flow cytometry, MLPCN library | hit rate 1% among 360,000 | ER-HoxA9 myeloid progenitors, lysozyme-GFP differentiation | AID 624256, 2012 | calls only at 10 µM;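 active = normalized GFP-positive differentiation at or above the plate's own cutoff, the solvent-only control mean plus 3 SD; inconclusive = no clear call, values can overlap the other calls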;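 note: cells exposed to compound for four days before flow analysis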
Arrestin-AP2 inh: inhibitors of beta-arrestin/AP2 binding, primary screen, biochemical, GPCR trafficking, flow cytometry | AID 504490, 2011 | FITC-arrestin peptide / GST-AP2 beads; AP2 beta2 appendage carries R879A mutation | hit rate 0.31% among 340,000 | beta-arrestin 1 C-terminal peptide binding to AP2 beta2-adaptin appendage (human) | inhibition, % at 10 µM;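 active = inhibition above a set limit, near 3 SD of compounds lacking own fluorescence, cut at about 54% in these data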;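 note: plate controls were DMSO wells for no effect and 5 µM unlabelled arrestin peptide for full effect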
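Material – AP2 appendage R879A on GSH beads · Buffer or medium – PBS with 0.05% Tween 20 and 0.1% BSA · Probe or stimulus – fluorescein-tagged arrestin peptide at 50 nM final · Incubation – compound with beads 12 min RT, then probe 1 h RT · Detection – high-throughput flow cytometry of beads, ex 488, em 535 nm · Evaluation – percent response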
CendR NRP1 mod: modulators of CendR peptide binding to NRP-1, primary screen, biochemical, fluorescence polarization, uHTS. Neuropilin-1 (Homo sapiens), O14786. inhibition, % at 25 µM. FAM-RPARPAR peptide binding to NRP-1. hit rate 0.85% among 360,000. AID 602438, 2012;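 active = inhibition or corrected inhibition above about 18%, plus a signal ratio from 0.5 to 1.5, limit read from the data, passing the limit was not always enough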
Exocytosis inh: LAMP-1 surface exposure blockers, TALL-104 cells – cell-based, flow cytometry, MLPCN library, primary screen | TALL-104 LAMP-1 surface exposure; cells stimulated with thapsigargin and PMA | inhibition, % at 10 µM | hit rate 0.66% among 360,000 | AID 651702, 2012;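 active = inhibition above about 55%, limit read from the data; inconclusive = no clear call, values can overlap the other calls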
ABCB6 inh 2: ABCB6 transporter inhibitors, primary screen, K562-ABCB6 cells, flow cytometry, MLPCN library | fluorescence ratio to DMSO, % at 10 µM | K562-ABCB6 porphyrin accumulation, 1 h; stronger effect = lower value | AID 602162, 2011 | hit rate 0.19% among 360,000 | ATP-binding cassette sub-family B member 6 (Homo sapiens), Q9NP58;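 active = fluorescence ratio to DMSO below 75%, the collection mean minus 3 SD; inconclusive = too few cells collected in the well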;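 note: signal is porphyrin accumulated inside mitochondria; 100% equals median channel fluorescence of DMSO control wells; lower ratio means ABCB6 inhibition with less porphyrin fluorescence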
Exocytosis CP01: inhibitors of lytic granule exocytosis, confirmation, TALL-104 cells, flow cytometry, Cherry Pick01; shares compounds with Exocytosis inh; LAMP-1 externalization; stimulated with PMA plus thapsigargin; inhibition, % at 10 µM; hit rate 11% among 1,500; AID 651954, 2012; in the data active = inhibition above about 60%;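 note: 0% = stimulated vehicle wells and 100% = unstimulated wells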
Starred values were filed as active, the others as inactive; i = inactive; ? = inconclusive; . = no result given; + = active, no number.

SMILES	ATG4B inhibitor	Myeloid diff MLP	Arrestin-AP2 inh	CendR NRP1 mod	Exocytosis inh	ABCB6 inh 2	Exocytosis CP01
c1ccc(CNc2nc(NCC3CC3)nc3cc(-c4ccccc4)sc23)cc1	.	?	.	-5.5	71.1*	94.0	94.6*
CCCC1=Nc2cc(C(=O)N3CCN(c4ccccn4)CC3)ccc2Sc2ccc(C)cc21	23.3	i	22.4	11.6	70.1*	89.0	-4.4
COc1ccc(OC)c(-c2csc(NC(=O)Cc3ccccc3OC)n2)c1	3.4	i	3.3	8.3	68.0*	93.0	-4.9
CCC1CCC(N2CCN(c3ccc([N+](=O)[O-])cc3)CC2)CC1 (centres undefined)	7.7	i	4.5	-6.0	74.5*	101.0	-9.5
O=C(OCC(=O)N1CCCC1=O)c1ccc(O)cc1O	5.8	i	21.1	15.2	12.6	97.0	.
C[C@@H]1CN(C(=O)c2nc3ccc(Cl)cn3c2CN(C)CCc2cnn(C)c2)C[C@H](C)O1	10.6	i	-13.4	10.5	-1.0	100.0	.
CCOc1ccc(S(=O)(=O)Nc2cccc(C(=O)N3CCN(c4ccccn4)CC3)c2)cc1	.	i	.	-4.5	55.5*	105.0	-2.6
CN(c1ccccc1)S(=O)(=O)c1ccc2ccccc2c1	7.3	i	-1.2	9.0	65.3*	103.0	-3.7
COCCNC(=O)C1(C)C=CC2(CCCCC2)N1C(=O)c1ccccc1 (centres undefined)	4.3	i	19.9	4.3	7.5	100.0	.
CCOC(=O)C1CCN(S(=O)(=O)NC[C@H]2O[C@@H](n3cnc4c(N)ncnc43)[C@H](O)[C@@H]2O)C1 (some centres undefined)	2.9	i	-4.4	0.8	4.3	102.0	.
O=C(Nc1c2c(nn1-c1ccc(Cl)cc1)CS(=O)(=O)C2)C1CC1	6.3	i	23.6	3.1	-1.0	94.0	.
Cc1c(C(=O)OCC(=O)Nc2cccc(S(N)(=O)=O)c2)oc2c1ccc1ccccc12	-9.0	i	7.0	-16.3	88.0*	97.0	93.0*
Cc1onc(-c2c(Cl)cccc2Cl)c1C(=O)Nc1ccc(N2CCOCC2)cc1	-5.6	i	-12.2	-4.5	-2.8	100.0	.
CCCCC[C@H](C)N1C[C@H](COCc2ccccc2)Oc2cc(N3CC[C@@H](N(C)C)C3)ccc2S1(=O)=O	.	i	.	-9.8	63.6*	95.0	41.9
O=C(Cn1[nH]c(=O)c2ccccc2c1=O)OCC(=O)c1ccccc1Cl	-0.7	i	-3.7	-11.3	-4.7	102.0	.
CCN(CC)CCCNc1nc(-n2nc(C)cc2C)nc2sc3c(c12)CC(C)(C)OC3	-3.0	i	7.0	-2.1	6.2	98.0	.
CCOc1ccccc1CNC(=O)C1CCCN(c2nnc(C)c3c(C)n(-c4ccccc4)nc23)C1 (centres undefined)	-3.1	i	10.1	-61.8	72.5*	97.0	9.2
O=C(/C(=N\Nc1ccc(Br)cc1)Sc1nnnn1-c1ccccc1)c1ccccc1	4.6	i	0.1	1.5	7.9	97.0	.
CCCCOc1ccc(Cc2c(O)nc(SC)[nH]c2=O)cc1	-1.4	i	-1.6	4.8	1.1	100.0	.
CCOc1ccc2c(c1)nc(SCC(=O)c1ccc(Br)s1)n2C	3.4	i	24.7	9.6	103.2*	92.0	-4.8
COc1ccccc1CCC(=O)NCCCn1ccc2ccccc21	0.3	i	18.9	-7.0	71.5*	96.0	-12.9
CCOc1ccc(NC(=O)c2ccc(F)cc2F)cc1	-18.0	i	18.1	1.7	62.1*	97.0	-13.0
CCOC(=O)COc1ccccc1C(=O)c1cnn(-c2ccccc2)c1	0.5	i	-2.1	-3.9	61.7*	96.0	-8.6
Cc1ccc(N2C(=O)CC(Sc3cccs3)C2=O)cc1 (centres undefined)	-4.5	i	-3.2	7.7	86.4*	99.0	-8.3
O=C(Nc1ccc(N2CCOCC2)cc1)c1csc([C@@H]2C[C@H](O)[C@@H](CO)O2)n1	.	i	.	-7.0	3.0	96.0	.
SMILES	ATG4B inhibitor	Myeloid diff MLP	Arrestin-AP2 inh	CendR NRP1 mod	Exocytosis inh	ABCB6 inh 2	Exocytosis CP01
CCn1c(CN2CCN(C(c3ccccc3)c3ccccc3)CC2)nc2c1c(=O)n(C)c(=O)n2C	-9.7	i	-1.3	5.6	5.5	101.0	.
CN(Cc1cccs1)c1nc(-c2cccnc2)nc2ccccc12	-2.5	i	7.7	-3.8	84.5*	85.0	20.7
CC1CCCN(CCCNC(=O)c2ccc(CS(=O)(=O)c3c(Cl)cccc3Cl)o2)C1 (centres undefined)	0.1	i	12.2	0.7	14.2	98.0	.
C[C@@H]1CN([C@H](C)CO)C(=O)c2c(c3ccccc3n2C)-c2ccccc2CO[C@@H]1CN(C)S(=O)(=O)c1cccs1	.	i	.	-0.1	9.2	96.0	.
CCCOc1ccc(Oc2nc(-c3ccncc3)nc3ccccc23)cc1	-9.8	i	33.5	10.1	93.7*	96.0	-13.8
COc1cccc(OC)c1OCCCN1CCC(Cc2ccccc2)CC1	1.1	i	48.2	-13.0	67.7*	96.0	-11.9
c1ccc(CN2CCN(c3nc(NCc4ccco4)c4ccccc4n3)CC2)cc1	6.0	i	15.4	-26.6	66.6*	103.0	30.2
COc1cccc(OC)c1OCCN1CCN(C(c2ccccc2)c2ccccc2)CC1	-4.1	i	16.8	8.2	62.2*	90.0	-9.9
CC(=O)c1c(C)oc2c1cc(O)c1ccccc12	-12.4	i	9.9	-2.0	88.9*	96.0	-13.2
Cc1ccc(-c2nc3c(c(=O)[nH]c(=O)n3Cc3ccccc3)n2C)o1	-1.3	i	-3.6	-21.1	97.5*	104.0	-12.2
Cc1ccc(-n2sc3ccccc3c2=O)cc1	0.4	i	-0.1	-10.7	74.2*	87.0	33.0
COc1ccc(C(O)(CCN2CCCCC2)C2CCCCC2)cc1 (centres undefined)	-2.9	i	-8.3	-13.1	75.2*	100.0	-12.0
CCOC(=O)C1(CCOc2ccccc2)CCN(Cc2ccc(O)cc2)CC1	-0.2	i	-9.8	-9.6	56.5*	107.0	-5.3
O=C(NCc1ccccc1F)c1ccncc1	4.3	i	3.4	-2.7	-10.1	100.0	.
Cc1ccc(-c2csc(N=C(N)N)n2)cc1	-4.9	i	-21.0	-4.0	11.4	91.0	.
CC(NC(=S)Nc1ccc(F)cc1)c1ccccc1 (centres undefined)	-4.1	i	15.0	2.5	73.8*	100.0	-4.7
CCCc1ccc(S(=O)(=O)N(C)S(=O)(=O)c2ccc(F)cc2)cc1	0.7	.	4.8	9.4	69.8*	95.0	-12.7
